Data published in ChEMBL document CHEMBL4396921, “Synthesis and Biological Activity of Peptide α-Ketoamide Derivatives as Proteasome Inhibitors” (ACS Med Chem Lett, 2019).
Residues, ends and D or L forms follow the SMILES beside them. *: point of attachment. Cbz = O=C(OCc1ccccc1)*

Key:
[1] = biological target: T1, Proteasome Macropain subunit MB1 (Homo sapiens, UniProt P28074); experiment: Inhibition of 20S proteosome beta 5 purified from human HCT116 cells using Suc-LLVY-AMC as substrate incubated for 30 to 120 mins by fluorimetry
T1 sequence (P28074 whole entry): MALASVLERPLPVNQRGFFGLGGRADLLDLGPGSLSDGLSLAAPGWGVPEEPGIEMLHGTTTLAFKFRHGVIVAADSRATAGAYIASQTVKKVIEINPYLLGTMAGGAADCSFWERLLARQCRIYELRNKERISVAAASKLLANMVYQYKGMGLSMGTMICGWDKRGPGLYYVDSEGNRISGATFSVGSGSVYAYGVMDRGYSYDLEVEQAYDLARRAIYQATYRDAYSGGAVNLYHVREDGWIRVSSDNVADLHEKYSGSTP
Method in brief: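 Semipurified proteasomes were pretreated with compound at 0.01–100 μM in activity buffer. Fluorogenic AMC substrates were used: Z-LLE-AMC for PGPH (β1), Boc-LRR-AMC for T-L (β2) and Suc-LLVY-AMC for ChT-L (β5). IC50 reported as mean ± SEM of three independent experiments.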

HCT-116 [2] = experiment: Induction of apoptosis in human HCT116 cells assessed as early apoptotic cells at 1 uM incubated for 72 hrs by annexin-V FITC and propidium iodide staining based flow cytometry relative to control; type: functional
Method in brief: (§1)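 HCT116 tumour cells cultured 48 or 72 h with or without compound at 1 μM. Cells were stained with Annexin V and propidium iodide. Annexin V+/PI− was scored as early apoptotic and Annexin V+/PI+ as late apoptotic. Percentages of cells were read from dot plots, with three experiments run.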

HCT-116 [3] = experiment: Induction of apoptosis in human HCT116 cells assessed as viable cells at 1 uM incubated for 48 hrs by annexin-V FITC and propidium iodide staining based flow cytometry relative to control; type: functional; conditions: HCT-116, 48 h, read-out: Activity; method in brief: as §1
HCT-116 [4] = experiment: Induction of apoptosis in human HCT116 cells assessed as necrotic cells at 1 uM incubated for 48 hrs by annexin-V FITC and propidium iodide staining based flow cytometry relative to control; type: functional; method in brief: as §1
HCT-116 [5] = experiment: Antiproliferative activity against human HCT116 cells assessed as reduction in cell viability incubated for 72 hrs by MTT assay; type: functional, cell-based; conditions: HCT-116, 72 h
Method in brief: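 HCT116 human colorectal carcinoma cells exposed to compounds at 0.1–100 μM. IC50 for proliferation reported as mean ± SEM of three independent experiments.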

HCT-116 [6] = experiment: Induction of apoptosis in human HCT116 cells assessed as late apoptotic cells at 1 uM incubated for 48 hrs by annexin-V FITC and propidium iodide staining based flow cytometry relative to control; type: functional; method in brief: as §1
HCT-116 [7] = experiment: Induction of apoptosis in human HCT116 cells assessed as early apoptotic cells at 1 uM incubated for 48 hrs by annexin-V FITC and propidium iodide staining based flow cytometry relative to control; type: functional; method in brief: as §1
HCT-116 [8] = experiment: Induction of apoptosis in human HCT116 cells assessed as late apoptotic cells at 1 uM incubated for 72 hrs by annexin-V FITC and propidium iodide staining based flow cytometry relative to control; type: functional; method in brief: as §1
HCT-116 [9] = experiment: Induction of apoptosis in human HCT116 cells assessed as viable cells at 1 uM incubated for 72 hrs by annexin-V FITC and propidium iodide staining based flow cytometry relative to control; type: functional; conditions: HCT-116, 72 h, read-out: Activity; method in brief: as §1
HCT-116 [10] = experiment: Induction of apoptosis in human HCT116 cells assessed as necrotic cells at 1 uM incubated for 72 hrs by annexin-V FITC and propidium iodide staining based flow cytometry relative to control; type: functional; method in brief: as §1
Homo sapiens [11] = species: Homo sapiens; experiment: Selectivity index, ratio of IC50 of 20S proteosome beta 5 purified from human HCT116 cells to IC50 of 20S proteosome beta 2 purified from human HCT116 cells
Homo sapiens [12] = species: Homo sapiens; experiment: Selectivity index, ratio of IC50 of 20S proteosome beta 1 purified from human HCT116 cells to IC50 of 20S proteosome beta 2 purified from human HCT116 cells
Homo sapiens [13] = species: Homo sapiens; experiment: Selectivity ratio of IC50 of 20S proteosome beta 2 purified from human HCT116 cells to IC50 of 20S proteosome beta 5 purified from human HCT116 cells
Homo sapiens [14] = species: Homo sapiens; experiment: Selectivity ratio of IC50 of 20S proteosome beta 1 purified from human HCT116 cells to IC50 of 20S proteosome beta 5 purified from human HCT116 cells

SMILES: CC(C)C[C@H](NC(=O)OCc1ccccc1)C(=O)N[C@@H](Cc1ccc(O)cc1)C(O)C(=O)NCc1ccccc1 (stereo not given in full)
- IC50 [1]: 70.4 µM

SMILES: CC(C)C[C@H](NC(=O)OCc1ccccc1)C(=O)N[C@@H](CC(C)C)C(=O)N[C@@H](CC(C)C)C(O)C(=O)N1CCOCC1 (stereo not given in full)
- IC50 [1]: > 100 µM

SMILES: CC(C)C[C@H](NC(=O)OCc1ccccc1)C(=O)N[C@@H](CC(N)=O)C(=O)C(=O)NCc1ccccc1
- IC50 [1]: > 100 µM

SMILES: CC(C)C[C@H](NC(=O)OCc1ccccc1)C(=O)N[C@@H](CC(C)C)C(=O)N[C@@H](CC(C)C)C(O)C(=O)NCc1ccccc1 (stereo not given in full)
- IC50 [1]: 0.53 µM

SMILES: CC(C)CNC(=O)C(=O)[C@H](CC(C)C)NC(=O)[C@H](CC(C)C)NC(=O)[C@H](CC(C)C)NC(=O)OCc1ccccc1
- IC50 [1]: 0.012 µM
- Activity (HCT-116 [2]): 10.5%
- viability at 1 µM (HCT-116 [3]): 55.4%
- Activity (HCT-116 [4]): 1.53%
- IC50 (HCT-116 [5]): 0.81 µM
- Activity (HCT-116 [6]): 22.3%
- Activity (HCT-116 [7]): 20.7%
- Activity (HCT-116 [8]): 38.8%
- viability at 1 µM (HCT-116 [9]): 48.8%
- Activity (HCT-116 [10]): 1.91%

SMILES: CC(C)C[C@H](NC(=O)OCc1ccccc1)C(=O)N[C@@H](CC(C)C)C(=O)N[C@@H](CC(C)C)C(=O)C(=O)N1CCc2ccccc2C1
- IC50 [1]: 0.77 µM

SMILES: CC(C)C[C@H](NC(=O)OCc1ccccc1)C(=O)N[C@H](C(=O)C(=O)NCc1ccccc1)C(C)C
- IC50 [1]: 63.3 µM
- Ratio IC50 (Homo sapiens [11]): 30
- Ratio IC50 (Homo sapiens [12]): 7

SMILES: CC(C)C[C@H](NC(=O)OCc1ccccc1)C(=O)N[C@@H](CC(N)=O)C(O)C(=O)NCc1ccccc1 (stereo not given in full)
- IC50 [1]: > 100 µM

SMILES: CC(C)C[C@H](NC(=O)OCc1ccccc1)C(=O)N[C@@H](Cc1cccc2ccccc12)C(O)C(=O)NCc1ccccc1 (stereo not given in full)
- IC50 [1]: > 100 µM

SMILES: CC(C)C[C@H](NC(=O)OCc1ccccc1)C(=O)N[C@@H](CC(C)C)C(=O)N[C@@H](CC(C)C)C(O)C(=O)N1CCc2ccccc2C1 (stereo not given in full)
- IC50 [1]: > 100 µM

SMILES: CC(C)C[C@H](NC(=O)OCc1ccccc1)C(=O)N[C@@H](CC(C)C)C(=O)N[C@@H](CC(C)C)C(O)C(=O)Nc1cccc2ccccc12 (stereo not given in full)
- IC50 [1]: 8.1 µM

SMILES: CC(C)CNC(=O)C(O)[C@H](CC(C)C)NC(=O)[C@H](CC(C)C)NC(=O)[C@H](CC(C)C)NC(=O)OCc1ccccc1 (stereo not given in full)
- IC50 [1]: > 100 µM

SMILES: CC(C)C[C@H](NC(=O)OCc1ccccc1)C(=O)N[C@@H](Cc1ccc(O)cc1)C(=O)C(=O)NCc1ccccc1
- IC50 [1]: 12.4 µM
- IC50 (HCT-116 [5]): > 100 µM

SMILES: CC(C)C[C@H](NC(=O)OCc1ccccc1)C(=O)N[C@@H](CC(C)C)C(=O)C(=O)NCc1ccccc1
- IC50 [1]: 0.92 µM
- IC50 (HCT-116 [5]): 8.6 µM

SMILES: CC(C)C[C@H](NC(=O)OCc1ccccc1)C(=O)N[C@@H](CC(C)C)C(=O)N[C@@H](CC(C)C)C(O)C(=O)NCc1ccc(F)cc1 (stereo not given in full)
- IC50 [1]: > 100 µM

SMILES: CC(C)C[C@H](NC(=O)OCc1ccccc1)C(=O)N[C@@H](CC(C)C)C(=O)N[C@@H](CC(C)C)C(=O)C(=O)NCc1ccccc1
- IC50 [1]: 0.014 µM
- IC50 (HCT-116 [5]): 0.78 µM

SMILES: CC(C)C[C@H](NC(=O)OCc1ccccc1)C(=O)N[C@@H](CC(C)C)C(O)C(=O)NCc1ccccc1 (stereo not given in full)
- IC50 [1]: 50.2 µM

SMILES: CC(C)C[C@H](NC(=O)OCc1ccccc1)C(=O)N[C@@H](CC(C)C)C(=O)N[C@@H](CC(C)C)C(=O)C(=O)N1CCOCC1
- IC50 [1]: 0.48 µM

SMILES: CC(C)C[C@H](NC(=O)OCc1ccccc1)C(=O)N[C@@H](Cc1ccccc1)C(O)C(=O)NCc1ccccc1 (stereo not given in full)
- IC50 [1]: > 100 µM

SMILES: CC(C)C[C@H](NC(=O)OCc1ccccc1)C(=O)N[C@@H](CC(C)C)C(=O)N[C@@H](CC(C)C)C(=O)C(=O)Nc1cccc2ccccc12
- IC50 [1]: 0.007 µM
- Activity (HCT-116 [2]): 11.3%
- viability at 1 µM (HCT-116 [3]): 45.1%
- Activity (HCT-116 [4]): 2.77%
- Ratio IC50 (Homo sapiens [13]): > 14200
- IC50 (HCT-116 [5]): < 0.1 µM
- Activity (HCT-116 [6]): 29.5%
- Activity (HCT-116 [7]): 22.6%
- Ratio IC50 (Homo sapiens [14]): 8200
- Activity (HCT-116 [8]): 59.4%
- viability at 1 µM (HCT-116 [9]): 27.1%
- Activity (HCT-116 [10]): 2.29%

SMILES: CC(C)C[C@H](NC(=O)OCc1ccccc1)C(=O)N[C@@H](C(C)C)C(O)C(=O)NCc1ccccc1 (stereo not given in full)
- IC50 [1]: 82.1 µM

SMILES: CC(C)C[C@H](NC(=O)OCc1ccccc1)C(=O)N[C@@H](CC(C)C)C(=O)N[C@@H](CC(C)C)C(=O)C(=O)NCc1ccc(F)cc1
- IC50 [1]: 0.056 µM
- IC50 (HCT-116 [5]): 0.93 µM

SMILES: CC(C)C[C@@H](C=O)NC(=O)[C@H](CC(C)C)NC(=O)[C@H](CC(C)C)NC(=O)OCc1ccccc1 [MG-132] (Cbz-Leu-Leu-Leu-aldehyde)
- IC50 (HCT-116 [5]): 0.82 µM

SMILES: CC(C)C[C@H](NC(=O)OCc1ccccc1)C(=O)N[C@@H](Cc1ccccc1)C(=O)C(=O)NCc1ccccc1
- IC50 [1]: 51.1 µM
